Results taken from ChEMBL document CHEMBL1153829, “Exploiting chemical libraries, structure, and genomics in the search for kinase inhibitors” (Science, 1998).
Active and inactive are the calls of the source. The rule behind the calls is not given here.

Experiments:
[1] = tested on: Saccharomyces cerevisiae; experiment: Upregulation of HSP82 gene expression in delta snq2, delta pdr5 and delta erg6 knock out yeast YRP1 at 25 µM after 2 hrs by high-density oligonucleotide array; format: functional, organism-based
Method in brief: (§1)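 Drug-sensitized yeast strain grown to late logarithmic phase, then exposed to 25 μM inhibitor for 2 h. Polyadenylated mRNA was isolated and converted to biotin-labeled cRNA, which was hybridized to a set of four arrays carrying over 260,000 25-nucleotide oligomers. Transcripts changing more than twofold were scored, from triplicate hybridizations in each of two independent experiments.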

[2] = tested on: Saccharomyces cerevisiae; experiment: Increase in PHO84 mRNA level in delta snq2, delta pdr5 and delta erg6 knock out yeast YRP1 at 25 µM after 2 hrs by high-density oligonucleotide array; format: functional, organism-based
Method in brief: (§2)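 Drug-sensitized S. cerevisiae cultures grown to late logarithmic phase, then exposed to 25 μM inhibitor for 2 h. Polyadenylated mRNA isolated, converted to biotin-labeled cRNA and hybridized to a set of four high-density arrays carrying more than 260,000 25-nucleotide oligomers. Transcripts scored as changed when they shifted more than twofold in triplicate hybridizations for each of two independent experiments.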

[3] = tested on: Saccharomyces cerevisiae; experiment: Effect on HTA2 gene expression in delta snq2, delta pdr5 and delta erg6 knock out yeast YRP1 bearing cdc28-4 mutant allele assessed as change in mRNA level at 25 µM after 2 hrs by high-density oligonucleotide array; format: functional, organism-based
[4] = tested on: Saccharomyces cerevisiae; experiment: Upregulation of PMC1 gene expression in delta snq2, delta pdr5 and delta erg6 knock out yeast YRP1 at 25 µM after 2 hrs by high-density oligonucleotide array; format: functional, organism-based; method in brief: as §1
[5] = tested on: Saccharomyces cerevisiae; experiment: Downregulation of CLB1 mRNA expression in delta snq2, delta pdr5 and delta erg6 knock out yeast YRP1 at 25 µM after 2 hrs by high-density oligonucleotide array; format: functional, organism-based; settings: 25 M; method in brief: as §2
[6] = tested on: Saccharomyces cerevisiae; experiment: Effect on CTS1 gene expression in delta snq2, delta pdr5 and delta erg6 knock out yeast YRP1 assessed as change in mRNA level at 25 µM after 2 hrs by high-density oligonucleotide array; format: functional, organism-based; settings: 25 M; method in brief: as §2
[7] = tested on: Saccharomyces cerevisiae; experiment: Effect on YDR281C gene expression in delta snq2, delta pdr5 and delta erg6 knock out yeast YRP1 bearing cdc28-4 mutant allele assessed as change in mRNA level at 25 µM after 2 hrs by high-density oligonucleotide array; format: functional, organism-based
[8] = tested on: Saccharomyces cerevisiae; experiment: Effect on ATR1 gene expression in delta snq2, delta pdr5 and delta erg6 knock out yeast YRP1 bearing cdc28-4 mutant allele assessed as change in mRNA level at 25 µM after 2 hrs by high-density oligonucleotide array; format: functional, organism-based
[9] = tested on: Saccharomyces cerevisiae; experiment: Effect on YGL121C gene expression in delta snq2, delta pdr5 and delta erg6 knock out yeast YRP1 bearing cdc28-4 mutant allele assessed as change in mRNA level at 25 µM after 2 hrs by high-density oligonucleotide array; format: functional, organism-based; settings: 25 M
[10] = tested on: Saccharomyces cerevisiae; experiment: Effect on YBR147w gene expression in delta snq2, delta pdr5 and delta erg6 knock out yeast YRP1 bearing cdc28-4 mutant allele assessed as change in mRNA level at 25 µM after 2 hrs by high-density oligonucleotide array; format: functional, organism-based
[11] = tested on: Saccharomyces cerevisiae; experiment: Effect on HAC1 gene expression in delta snq2, delta pdr5 and delta erg6 knock out yeast YRP1 assessed as change in mRNA level at 25 µM after 2 hrs by high-density oligonucleotide array; format: functional, organism-based; method in brief: as §2
[12] = tested on: Saccharomyces cerevisiae; experiment: Effect on YBR214w gene expression in delta snq2, delta pdr5 and delta erg6 knock out yeast YRP1 assessed as change in mRNA level at 25 µM after 2 hrs by high-density oligonucleotide array; format: functional, organism-based; method in brief: as §2
[13] = tested on: Saccharomyces cerevisiae; experiment: Induction of GPH1 gene expression in delta snq2, delta pdr5 and delta erg6 knock out yeast YRP1 bearing cdc28-4 mutant allele at 25 µM after 2 hrs by high-density oligonucleotide array; format: functional, organism-based; settings: 25 M
Method in brief: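 cdc28-4 temperature-sensitive strain and its isogenic wild type were profiled at the permissive temperature of 25°C. Polyadenylated mRNA was converted to biotin-labeled cRNA and hybridized to high-density oligonucleotide arrays. Transcripts changing more than twofold were scored, from triplicate hybridizations of RNA from a single experiment.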

[14] = tested on: Saccharomyces cerevisiae; experiment: Effect on ZMS1 gene expression in delta snq2, delta pdr5 and delta erg6 knock out yeast YRP1 bearing cdc28-4 mutant allele assessed as change in mRNA level at 25 µM after 2 hrs by high-density oligonucleotide array; format: functional, organism-based; settings: 25 M
[15] = tested on: Saccharomyces cerevisiae; experiment: Decrease in RPL4A mRNA level in delta snq2, delta pdr5 and delta erg6 knock out yeast YRP1 at 25 µM after 2 hrs by high-density oligonucleotide array; format: functional; method in brief: as §2
[16] = tested on: Saccharomyces cerevisiae; experiment: Upregulation of INO1 gene expression in delta snq2, delta pdr5 and delta erg6 knock out yeast YRP1 at 25 µM after 2 hrs by high-density oligonucleotide array; format: functional, organism-based; settings: 25 M; method in brief: as §1
[17] = tested on: Saccharomyces cerevisiae; experiment: Effect on YKL071W gene expression in delta snq2, delta pdr5 and delta erg6 knock out yeast YRP1 bearing cdc28-4 mutant allele assessed as change in mRNA level at 25 µM after 2 hrs by high-density oligonucleotide array; format: functional, organism-based
[18] = tested on: Saccharomyces cerevisiae; experiment: Effect on TFS1 gene expression in delta snq2, delta pdr5 and delta erg6 knock out yeast YRP1 assessed as change in mRNA level at 25 µM after 2 hrs by high-density oligonucleotide array; format: functional, organism-based; method in brief: as §2
[19] = tested on: Saccharomyces cerevisiae; experiment: Increase in HSP12 mRNA level in delta snq2, delta pdr5 and delta erg6 knock out yeast YRP1 at 25 µM after 2 hrs by high-density oligonucleotide array; format: functional, organism-based; method in brief: as §2
[20] = tested on: Saccharomyces cerevisiae; experiment: Induction of PGM2 gene expression in delta snq2, delta pdr5 and delta erg6 knock out yeast YRP1 at 25 µM after 2 hrs by high-density oligonucleotide array; format: functional, organism-based; settings: 25 M; method in brief: as §1
[21] = tested on: Saccharomyces cerevisiae; experiment: Upregulation of YPT53 gene expression in delta snq2, delta pdr5 and delta erg6 knock out yeast YRP1 at 25 µM after 2 hrs by high-density oligonucleotide array; format: functional, organism-based; settings: 25 M; method in brief: as §1
[22] = tested on: Saccharomyces cerevisiae; experiment: Increase in CTT1 mRNA level in delta snq2, delta pdr5 and delta erg6 knock out yeast YRP1 at 25 µM after 2 hrs by high-density oligonucleotide array; format: functional, organism-based; settings: 25 M; method in brief: as §2
[23] = tested on: Saccharomyces cerevisiae; experiment: Upregulation of HSP26 gene expression in delta snq2, delta pdr5 and delta erg6 knock out yeast YRP1 at 25 µM after 2 hrs by high-density oligonucleotide array; format: functional, organism-based; method in brief: as §1
[24] = tested on: Saccharomyces cerevisiae; experiment: Effect on YOR248W gene expression in delta snq2, delta pdr5 and delta erg6 knock out yeast YRP1 bearing cdc28-4 mutant allele assessed as change in mRNA level at 25 µM after 2 hrs by high-density oligonucleotide array; format: functional, organism-based; settings: 25 M
[25] = tested on: Saccharomyces cerevisiae; experiment: Decrease in RPS24A mRNA level in delta snq2, delta pdr5 and delta erg6 knock out yeast YRP1 at 25 µM after 2 hrs by high-density oligonucleotide array; format: functional; method in brief: as §2
[26] = tested on: Saccharomyces cerevisiae; experiment: Increase in PHO5 mRNA level in delta snq2, delta pdr5 and delta erg6 knock out yeast YRP1 at 25 µM after 2 hrs by high-density oligonucleotide array; format: functional, organism-based; method in brief: as §2
[27] = tested on: Saccharomyces cerevisiae; experiment: Down regulation of CLB2 mRNA expression in delta snq2, delta pdr5 and delta erg6 knock out yeast YRP1 assessed as change in mRNA level at 25 µM after 2 hrs by high-density oligonucleotide array; format: functional, organism-based; method in brief: as §2
[28] = tested on: Saccharomyces cerevisiae; experiment: Upregulation of YER150w gene expression in delta snq2, delta pdr5 and delta erg6 knock out yeast YRP1 at 25 µM after 2 hrs by high-density oligonucleotide array; format: functional, organism-based; settings: 25 M; method in brief: as §1
[29] = tested on: Saccharomyces cerevisiae; experiment: Effect on YHR143W gene expression in delta snq2, delta pdr5 and delta erg6 knock out yeast YRP1 assessed as change in mRNA level at 25 µM after 2 hrs by high-density oligonucleotide array; format: functional, organism-based; settings: 25 M; method in brief: as §2
[30] = tested on: Saccharomyces cerevisiae; experiment: Effect on PGM2 gene expression in delta snq2, delta pdr5 and delta erg6 knock out yeast YRP1 assessed as change in mRNA level at 25 µM after 2 hrs by high-density oligonucleotide array; format: functional, organism-based; settings: 25 M; method in brief: as §2

Question: For `CC(C)n1cnc2/c(=N/c3cccc(Cl)c3)nc(NCCO)[nH]c21`, which Activity [1] is on record?
Answer: Active

Question: And the Activity [2]?
Answer: Active

Question: And the Activity [3]?
Answer: Active

Question: And the Activity [4]?
Answer: Active

Question: And the Activity [5]?
Answer: Active

Question: What about the Activity [6] of the same molecule?
Answer: Active

Question: What about the Activity [7] of the same molecule?
Answer: Active

Question: What about the Activity [8] of the same molecule?
Answer: Active

Question: And the Activity [9]?
Answer: Active

Question: And the Activity [10]?
Answer: Active

Question: And the Activity [11]?
Answer: Active

Question: What about the Activity [12] of the same molecule?
Answer: Active

Question: And the Activity [13]?
Answer: Active

Question: What about the Activity [14] of the same molecule?
Answer: Active

Question: What about the “fold change (FC)” value [15] of the same molecule?
Answer: 3

Question: And the Activity [16]?
Answer: Active

Question: What about the Activity [17] of the same molecule?
Answer: Active

Question: What about the Activity [18] of the same molecule?
Answer: Active

Question: What about the Activity [19] of the same molecule?
Answer: Active

Question: And the Activity [20]?
Answer: Active

Question: What about the Activity [21] of the same molecule?
Answer: Active

Question: And the Activity [22]?
Answer: Active

Question: What about the Activity [23] of the same molecule?
Answer: Active

Question: And the Activity [24]?
Answer: Active

Question: What about the “fold change (FC)” value [25] of the same molecule?
Answer: 3

Question: What about the Activity [26] of the same molecule?
Answer: Active

Question: What about the Activity [27] of the same molecule?
Answer: Active

Question: And the Activity [28]?
Answer: Active

Question: What about the Activity [29] of the same molecule?
Answer: Active

Question: What about the Activity [30] of the same molecule?
Answer: Active

Question: With `CN1CC[C@H](c2c(O)cc(O)c3c(=O)cc(-c4ccccc4Cl)oc23)[C@H](O)C1` [ALVOCIDIB] as the molecule, how does the Activity [1] read?
Answer: Active

Question: What about the Activity [2] of the same molecule?
Answer: Active

Question: And the Activity [3]?
Answer: Active

Question: What about the Activity [4] of the same molecule?
Answer: Active

Question: And the Activity [5]?
Answer: Active

Question: What about the Activity [6] of the same molecule?
Answer: Active

Question: What about the Activity [7] of the same molecule?
Answer: Active

Question: What about the Activity [8] of the same molecule?
Answer: Active

Question: What about the Activity [9] of the same molecule?
Answer: Active

Question: And the Activity [10]?
Answer: Active

Question: And the Activity [11]?
Answer: Active

Question: What about the Activity [12] of the same molecule?
Answer: Active

Question: What about the Activity [13] of the same molecule?
Answer: Active

Question: And the Activity [14]?
Answer: Active

Question: What about the “fold change (FC)” value [15] of the same molecule?
Answer: 3

Question: And the Activity [16]?
Answer: Active

Question: What about the Activity [17] of the same molecule?
Answer: Active

Question: What about the Activity [18] of the same molecule?
Answer: Active

Question: And the Activity [19]?
Answer: Active

Question: And the Activity [20]?
Answer: Active

Question: And the Activity [21]?
Answer: Active

Question: And the Activity [22]?
Answer: Active

Question: And the Activity [23]?
Answer: Active

Question: What about the Activity [24] of the same molecule?
Answer: Active

Question: And the “fold change (FC)” value [25]?
Answer: 3

Question: What about the Activity [26] of the same molecule?
Answer: Active

Question: And the Activity [27]?
Answer: Active

Question: What about the Activity [28] of the same molecule?
Answer: Active

Question: What about the Activity [29] of the same molecule?
Answer: Active

Question: What about the Activity [30] of the same molecule?
Answer: Active
